Values after ≈ are worked out from the molar mass of the structure shown.
Columns and labels:
Assay type in all cases: functional
Staphylococcus aureus [1] = test: Antibacterial activity against linezolid-resistant Staphylococcus aureus NRS 119 by microbroth dilution method
Procedure, shortened: (§1)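 Microbroth dilution run per National Committee guidelines; MIC taken as the concentration giving 90% inhibition of bacterial growth. Tested within a broader panel of susceptible and resistant Gram-positive strains. Reported values come from triplicate determinations.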

Staphylococcus aureus [2] = test: Antibacterial activity against Staphylococcus aureus ATCC 25923 by micro-broth dilution method
Procedure, shortened: (§2)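 MIC taken as the lowest concentration giving 90% inhibition of bacterial growth. Determined by microbroth dilution following National Committee (NCCLS) guidance, with each value determined in triplicate.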

Enterococcus faecalis [3] = test: Antibacterial activity against Enterococcus faecalis ATCC 29212 by micro-broth dilution method; procedure, shortened: as §2
Staphylococcus aureus [4] = test: Antibacterial activity against methicillin-resistant Staphylococcus aureus ATCC 700699 by micro-broth dilution method; procedure, shortened: as §1
Bacillus subtilis = test: Antibacterial activity against Bacillus subtilis ATCC 6633 by micro-broth dilution method; procedure, shortened: as §2
Klebsiella pneumoniae = test: Antibacterial activity against Klebsiella pneumoniae ATCC 10031 by micro-broth dilution method; procedure, shortened: as §2
Staphylococcus aureus [5] = test: Antibacterial activity against Staphylococcus aureus ATCC 33591 by micro-broth dilution method; procedure, shortened: as §2
Staphylococcus aureus [6] = test: Antibacterial activity against Staphylococcus aureus ATCC 29213 by micro-broth dilution method; procedure, shortened: as §2
Escherichia coli = test: Antibacterial activity against Escherichia coli ATCC 25922 by micro-broth dilution method; procedure, shortened: as §2
[7] = test system: Staphylococcus epidermidis; test: Antibacterial activity against Staphylococcus epidermidis ATCC 12228 by micro-broth dilution method; procedure, shortened: as §2
Pseudomonas aeruginosa = test: Antibacterial activity against Pseudomonas aeruginosa ATCC 27853 by micro-broth dilution method; procedure, shortened: as §2
Streptococcus pneumoniae = test: Antibacterial activity against penicillin-resistant Streptococcus pneumoniae ATCC 700904 by micro-broth dilution method; procedure, shortened: as §1
Enterococcus faecalis [8] = test: Antibacterial activity against vancomycin-resistant Enterococcus faecalis ATCC 700802 by micro-broth dilution method; procedure, shortened: as §1
Staphylococcus aureus [9] = test: Antibacterial activity against Staphylococcus aureus ATCC 33592 by micro-broth dilution method; procedure, shortened: as §2
Enterococcus faecalis [10] = test: Antibacterial activity against Enterococcus faecalis ATCC 14506 by microbroth dilution method; procedure, shortened: as §2
Enterococcus faecium = test: Antibacterial activity against vancomycin-resistant Enterococcus faecium ATCC 700221 by microbroth dilution method; procedure, shortened: as §1

Row | Structure (SMILES) | MIC (Staphylococcus aureus [1]) | MIC (Staphylococcus aureus [2]) | MIC (Enterococcus faecalis [3]) | MIC (Staphylococcus aureus [4]) | MIC (Bacillus subtilis) | MIC (Klebsiella pneumoniae) | MIC (Staphylococcus aureus [5]) | MIC (Staphylococcus aureus [6]) | MIC (Escherichia coli) | MIC [7] | MIC (Pseudomonas aeruginosa) | MIC (Streptococcus pneumoniae) | MIC (Enterococcus faecalis [8]) | MIC (Staphylococcus aureus [9]) | MIC (Enterococcus faecalis [10]) | MIC (Enterococcus faecium)
1 | COc1c(N2CCc3sc(CO)cc3C2)c(F)cc2c(=O)c(C(=O)O)cn(C3CC3)c12 | 0.5 µg/mL (≈ 1.12 µM) | 2 µg/mL (≈ 4.5 µM) | 0.5 µg/mL (≈ 1.12 µM) | 2 µg/mL (≈ 4.5 µM) | ≤ 0.12 µg/mL | ≤ 0.12 µg/mL | 2 µg/mL (≈ 4.5 µM) | 2 µg/mL (≈ 4.5 µM) | 0.25 µg/mL (≈ 0.562 µM) | > 16 µg/mL | 16 µg/mL (≈ 36 µM) | ≤ 0.12 µg/mL | 0.25 µg/mL (≈ 0.562 µM) | – | – | –
2 | COc1c(N2CCc3sccc3C2)c(F)cc2c(=O)c(C(=O)O)cn(C3CC3)c12 | > 16 µg/mL | ≤ 0.125 µg/mL | 2 µg/mL (≈ 4.83 µM) | 2 µg/mL (≈ 4.83 µM) | ≤ 0.12 µg/mL | 0.25 µg/mL (≈ 0.603 µM) | ≤ 0.12 µg/mL | ≤ 0.125 µg/mL | ≤ 0.12 µg/mL | > 16 µg/mL | > 16 µg/mL | ≤ 0.125 µg/mL | ≤ 0.125 µg/mL | 0.25 µg/mL (≈ 0.603 µM) | 0.25 µg/mL (≈ 0.603 µM) | 16 µg/mL (≈ 38.6 µM)
3 | COc1c(N2CCc3sc(C(=O)O)cc3C2)c(F)cc2c(=O)c(C(=O)O)cn(C3CC3)c12 | > 16 µg/mL | 2 µg/mL (≈ 4.36 µM) | 8 µg/mL (≈ 17.4 µM) | > 16 µg/mL | 0.5 µg/mL (≈ 1.09 µM) | 2 µg/mL (≈ 4.36 µM) | 2 µg/mL (≈ 4.36 µM) | 2 µg/mL (≈ 4.36 µM) | 8 µg/mL (≈ 17.4 µM) | 1 µg/mL (≈ 2.18 µM) | > 16 µg/mL | 1 µg/mL (≈ 2.18 µM) | 16 µg/mL (≈ 34.9 µM) | 0.5 µg/mL (≈ 1.09 µM) | > 16 µg/mL | > 16 µg/mL
4 | COc1c(N2CCc3sccc3C2)c(F)c([N+](=O)[O-])c2c(=O)c(C(=O)O)cn(C3CC3)c12 | – | – | – | – | 0.25 µg/mL (≈ 0.544 µM) | – | 8 µg/mL (≈ 17.4 µM) | – | 16 µg/mL (≈ 34.8 µM) | 2 µg/mL (≈ 4.35 µM) | > 16 µg/mL | – | – | – | – | –
5 | O=C(O)c1cn(C2CC2)c2cc(N3CCc4sccc4C3)c(F)cc2c1=O | > 16 µg/mL | 1 µg/mL (≈ 2.6 µM) | – | > 16 µg/mL | ≤ 0.12 µg/mL | ≤ 0.12 µg/mL | 4 µg/mL (≈ 10.4 µM) | 4 µg/mL (≈ 10.4 µM) | 0.25 µg/mL (≈ 0.65 µM) | 8 µg/mL (≈ 20.8 µM) | > 16 µg/mL | 0.25 µg/mL (≈ 0.65 µM) | 4 µg/mL (≈ 10.4 µM) | 1 µg/mL (≈ 2.6 µM) | 16 µg/mL (≈ 41.6 µM) | > 16 µg/mL
6 | Nc1c(F)c(N2CCc3sccc3C2)c(F)c2c1c(=O)c(C(=O)O)cn2C1CC1 | > 16 µg/mL | 4 µg/mL (≈ 9.58 µM) | > 16 µg/mL | > 16 µg/mL | ≤ 0.12 µg/mL | 4 µg/mL (≈ 9.58 µM) | 4 µg/mL (≈ 9.58 µM) | 8 µg/mL (≈ 19.2 µM) | 0.25 µg/mL (≈ 0.599 µM) | 16 µg/mL (≈ 38.3 µM) | > 16 µg/mL | 2 µg/mL (≈ 4.79 µM) | 16 µg/mL (≈ 38.3 µM) | 4 µg/mL (≈ 9.58 µM) | > 16 µg/mL | > 16 µg/mL
7 | CC(=O)Nc1c(F)c(N2CCc3sccc3C2)c(F)c2c1c(=O)c(C(=O)O)cn2C1CC1 | – | – | > 16 µg/mL | – | 1 µg/mL (≈ 2.18 µM) | > 16 µg/mL | > 16 µg/mL | – | > 16 µg/mL | > 16 µg/mL | > 16 µg/mL | – | – | – | – | –
8 | Nc1c(F)c(N2CCc3sc(Br)cc3C2)c(F)c2c1c(=O)c(C(=O)O)cn2C1CC1 | – | – | > 16 µg/mL | – | > 16 µg/mL | > 16 µg/mL | – | – | > 16 µg/mL | > 16 µg/mL | > 16 µg/mL | – | – | – | – | –
9 | O=C(O)c1cn(C2CC2)c2c(F)c(N3CCc4sccc4C3)c(F)c(F)c2c1=O | > 16 µg/mL | 2 µg/mL (≈ 4.76 µM) | > 16 µg/mL | > 16 µg/mL | 0.25 µg/mL (≈ 0.595 µM) | 8 µg/mL (≈ 19 µM) | 4 µg/mL (≈ 9.51 µM) | 4 µg/mL (≈ 9.51 µM) | 0.5 µg/mL (≈ 1.19 µM) | 2 µg/mL (≈ 4.76 µM) | > 16 µg/mL | 2 µg/mL (≈ 4.76 µM) | 16 µg/mL (≈ 38.1 µM) | 2 µg/mL (≈ 4.76 µM) | > 16 µg/mL | > 16 µg/mL
10 | COc1c(N2CCc3sc(COC(C)=O)cc3C2)c(F)cc2c(=O)c(C(=O)O)cn(C3CC3)c12 | 2 µg/mL (≈ 4.11 µM) | 1 µg/mL (≈ 2.06 µM) | 0.5 µg/mL (≈ 1.03 µM) | 4 µg/mL (≈ 8.22 µM) | ≤ 0.12 µg/mL | 2 µg/mL (≈ 4.11 µM) | 0.25 µg/mL (≈ 0.514 µM) | 4 µg/mL (≈ 8.22 µM) | 0.5 µg/mL (≈ 1.03 µM) | ≤ 0.12 µg/mL | > 16 µg/mL | ≤ 0.12 µg/mL | 1 µg/mL (≈ 2.06 µM) | 2 µg/mL (≈ 4.11 µM) | – | –
11 | O=C(O)c1cn(C2CC2)c2cc(N3CCc4sc(Br)cc4C3)c(F)cc2c1=O | > 16 µg/mL | 0.5 µg/mL (≈ 1.08 µM) | – | > 16 µg/mL | ≤ 0.12 µg/mL | 2 µg/mL (≈ 4.32 µM) | 4 µg/mL (≈ 8.63 µM) | 4 µg/mL (≈ 8.63 µM) | 1 µg/mL (≈ 2.16 µM) | 0.5 µg/mL (≈ 1.08 µM) | > 16 µg/mL | 2 µg/mL (≈ 4.32 µM) | > 16 µg/mL | 4 µg/mL (≈ 8.63 µM) | > 16 µg/mL | –
12 | O=C(O)c1cn(C2CC2)c2cc(N3CCNCC3)c(F)cc2c1=O [CIPROFLOXACIN] | > 16 µg/mL | 0.25 µg/mL (≈ 0.754 µM) | 2 µg/mL (≈ 6.04 µM) | > 16 µg/mL | ≤ 0.12 µg/mL | ≤ 0.12 µg/mL | 1 µg/mL (≈ 3.02 µM) | 1 µg/mL (≈ 3.02 µM) | ≤ 0.12 µg/mL | ≤ 0.12 µg/mL | – | 0.25 µg/mL (≈ 0.754 µM) | 1 µg/mL (≈ 3.02 µM) | 0.5 µg/mL (≈ 1.51 µM) | 1 µg/mL (≈ 3.02 µM) | > 16 µg/mL
13 | C[C@@H]1CN(c2c(F)c(N)c3c(=O)c(C(=O)O)cn(C4CC4)c3c2F)C[C@H](C)N1 [SPARFLOXACIN] | 16 µg/mL (≈ 40.8 µM) | ≤ 0.125 µg/mL | – | 8 µg/mL (≈ 20.4 µM) | ≤ 0.12 µg/mL | ≤ 0.12 µg/mL | 16 µg/mL (≈ 40.8 µM) | ≤ 0.125 µg/mL | – | 0.25 µg/mL (≈ 0.637 µM) | 0.25 µg/mL (≈ 0.637 µM) | ≤ 0.125 µg/mL | 1 µg/mL (≈ 2.55 µM) | ≤ 0.25 µg/mL | > 16 µg/mL | 16 µg/mL (≈ 40.8 µM)

— ChEMBL document CHEMBL1148855, “Synthesis and antibacterial activity of 4,5,6,7-tetrahydro-thieno[3,2-c]pyridine quinolones” (2007)
